Where two headings read alike, the source gives them in different places.
Columns and labels:
MM.1S cells = format: in vivo
MM cells [1] = experiment: Single-agent anti-MM cell viability; format: cell-based, human; details: read-out: EC50, single-agent anti-MM activity; 24 h of exposure
Summary of the method: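 Myeloma cells were seeded at 3×10^4 cells/well and exposed to test compound alone. Viability was read by CellTiter-Glo luminescence (470 nm, 1-s integration), and EC50 was derived from dose–response curves.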

MM cells [2] = experiment: PI sensitization of MM cell lines; format: cell-based, human
[3] = Stability against oxidative metabolism by human liver microsomes; format: in vitro ADME
PDIA4 = experiment: Insulin reduction assay; format: biochemical
Summary of the method: (§1)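 The assay measured reductase activity of recombinant PDI family isoforms through insulin reduction, followed as insulin aggregation (turbidity) kinetic traces. A dose range of test compound was applied. IC50 values were extrapolated from 10-dose inhibition curves.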

[4] = mouse, in vivo
PDIA1 = PDIA1 (Homo sapiens, UniProt P07237); experiment: Insulin reduction assay; format: biochemical
PDIA1, sequence (P07237 18-508): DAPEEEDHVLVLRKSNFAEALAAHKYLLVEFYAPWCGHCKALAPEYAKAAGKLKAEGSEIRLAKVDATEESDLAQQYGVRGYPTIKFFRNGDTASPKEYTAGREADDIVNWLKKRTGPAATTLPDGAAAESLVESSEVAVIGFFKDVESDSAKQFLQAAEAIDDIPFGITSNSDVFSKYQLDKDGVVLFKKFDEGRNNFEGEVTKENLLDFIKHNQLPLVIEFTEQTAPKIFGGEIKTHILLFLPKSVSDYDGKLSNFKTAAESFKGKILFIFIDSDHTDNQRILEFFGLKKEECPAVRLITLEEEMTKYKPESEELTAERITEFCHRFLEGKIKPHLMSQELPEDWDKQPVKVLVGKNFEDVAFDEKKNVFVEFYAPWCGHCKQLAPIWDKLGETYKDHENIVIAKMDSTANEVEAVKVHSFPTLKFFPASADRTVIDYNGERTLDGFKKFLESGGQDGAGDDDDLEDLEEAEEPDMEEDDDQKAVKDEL
Summary of the method: as §1

[5] = Stability in serum, simulated gastric and intestinal fluids; format: in vitro ADME
PDIA6 = experiment: Insulin reduction assay; format: biochemical
Summary of the method: as §1

Vk*MYC transgenic mice = experiment: Vk*MYC transgenic mouse model of MM; format: in vivo; details: 2 mg/kg i.p. days 1, 3, 5 of each week for 2 weeks; three mice; P=0.0135
[6] = Pharmacokinetics in CD-1 mice; format: in vivo, mouse
Summary of the method: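 CD-1 mice received a single dose of test compound, either i.v. at 2 mg/kg or p.o. at 5 mg/kg. Plasma drug concentrations were followed over 24 h by an optimized LC-MS method. Oral bioavailability and terminal half-life were derived from these plasma profiles.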

TXNDC5 = experiment: Insulin reduction assay; format: biochemical
Summary of the method: as §1

PDIA3 = experiment: Insulin reduction assay; format: biochemical
Summary of the method: as §1

MM.1S BzR cells [7] = experiment: Effect on lenalidomide or doxorubicin cytotoxicity; format: cell-based
MM.1S BzR cells [8] = experiment: Btz re-sensitization of PI-resistant MM cells; format: cell-based; details: screening hit, low micromolar E61
RPMI-8226 cells = experiment: Effect on dexamethasone activity in dexamethasone resistant cells; format: cell-based; details: dexamethasone resistant RPMI-8226 cells
normal cells = experiment: PI sensitization in normal cells; format: cell-based; details: PBMCs, WBCs, MRC-5, Wi-38, HFF, MEF; Btz and Crflz
Summary of the method: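 Normal human PBMCs, lymphocytes, lung (MRC-5, Wi-38) and foreskin (HFF) fibroblasts, and mouse MEF fibroblasts were seeded at 3×10^4 cells/well. Cells received 8-dose Btz or Crflz curves with or without 5 µM test compound. Viability was measured by CellTiter-Glo luminescence. Fold change = PI EC50 without / EC50 with test compound; >1 denotes sensitization, <1 protection.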

20S proteasome = experiment: Chymotrypsin-like activity of the 20S proteasome; format: biochemical
MM.1S BzR cells [9] = experiment: NSG mouse xenotransplant model with MM.1S BzR cells; format: in vivo
Summary of the method: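 Mice implanted i.v. with PI-resistant MM.1S BzR cells; test compound at 50 mg/kg i.p. daily versus vehicle, from day 21 post-implant. Read-out: Kaplan–Meier survival. In a parallel cohort, mice were sacrificed on day 49 and % CD138+ cells in bone marrow biopsies was quantified (vehicle N=8, treated N=7), compared by t-test.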

[10] = E64FC26 2 mg/kg i.p. 3 days/week, N=9

In the case of `CCCCCCCC/C=C1\C=C(C(F)(F)F)c2cc(O)c(O)cc21` [E64FC26], the “increase in median survival over vehicle” value (MM.1S cells; [10]) is reported as 2 weeks, the “increase in median survival over vehicle (percent)” value (MM.1S cells; [10]) is reported as 40% and the “mice alive on day 36” value (MM.1S cells; E64FC26 2 mg/kg i.p. 3 days/week, vehicle 0% (0/9)) is reported as 100%. The “overt toxicity or body weight fluctuations” value (MM.1S cells; mouse, in vivo) was “No overt toxicity or body weight fluctuations”, the EC50 (MM cells [1]) was 590 nM and the “potency relative to E61 in cellular models of PI sensitization” value (MM cells [2]) was greater than 10 times. For the same compound, the “concentrations highly synergistic with PIs” value (MM cells [2]; MM.1S BzR and U266 BzR cells, Btz) was no less than 200 nM, the “average increase in PI sensitivity” value (MM cells [2]; cells treated with empirically determined EC10–20 of the PDI inhibitor) was 6–7 fold and the “calculated intrinsic clearance in human liver microsomes” value [3] was 6.22 ± 0.98 µL/min/mg. The “inhibition of PDIA4 (qualitative)” value (PDIA4) was “inhibited”, the “blood serum chemistry markers (toxicology)” value [4] was “mild thrombocytopenia and neutropenia” and the “potency relative to E61 as inhibitor of PDI activity in vitro” value (PDIA1) was greater than 50 times. The IC50 (PDIA1; read-out: IC50 against PDIA1, insulin reduction assay) was 1900 ± 100 nM, the “stability in serum, simulated gastric and intestinal fluids, and human liver microsomes compared to E61” value [5] was “increased stability” and the “inhibition of PDIA6 (qualitative)” value (PDIA6) was “inhibited”. For the same compound, the “average decrease in serum M-protein” value (Vk*MYC transgenic mice) was 33 ± 7.9%, the oral bioavailabilty ([6]; p.o. 5 mg/kg, i.v. 2 mg/kg) was 34% and the Cmax ([6]; read-out: maximum concentration (Cmax), single oral dose of 5 mg/kg, plasma) was roughly 400 nM. For the same compound, the terminal half-life ([6]; single oral dose of 5 mg/kg) was 9.5 h, the “inhibition of TXNDC5 (qualitative)” value (TXNDC5) was “inhibited” and the “inhibition of PDIA3 (qualitative)” value (PDIA3) was “inhibited”.

With PACMA 31 [reference compound] the “inhibition of PDIA4 (qualitative)” value (PDIA4) was “inhibited”, the “inhibition of PDIA6 (qualitative)” value (PDIA6) was “inhibited” and the “inhibition of TXNDC5 (qualitative)” value (TXNDC5) was “inhibited”. The “inhibition of PDIA3 (qualitative)” value (PDIA3) was “failed to inhibit”.

With `CCCCCCCCOC(=O)/C=C/c1ccc(O)c(O)c1` [E61, n-octyl caffeate] the “effect on lenalidomide or doxorubicin cytotoxicity” value (MM.1S BzR cells [7]) was “did not affect”, the EC50 (MM cells [1]) was 18300 nM and the “enhancement of Btz cytotoxicity” value (MM.1S BzR cells [8]) was greater than 6 fold. The “effect on dexamethasone activity” value (RPMI-8226 cells) was “no effect”, the “calculated intrinsic clearance in human liver microsomes” value [3] was 97.6 ± 6.0 µL/min/mg and the “enhancement of the cytotoxic effects of PIs in normal cells” value (normal cells) was “failed to enhance”. For the same compound, the “IC50 in vitro (PDI assay, qualitative)” value (PDIA1) was “high micromolar”, the “inhibition of chymotrypsin-like activity of the 20S proteasome” value (20S proteasome) was “did not inhibit” and the “number of CD138+ MM cells in bone marrow” value (MM.1S BzR cells [9]; 50 mg/kg i.p. daily, sacrificed on day 49, P=0.007) was “significant reduction”. The “treated mice that never reached the survival endpoint” value (MM.1S BzR cells [9]; 50 mg/kg/day i.p.) was 4 of the 11, the median survival (MM.1S BzR cells [9]; 50 mg/kg/day i.p., continuous dosing, vehicle 51 days) was 62 days and the “prolongation of median survival” value (MM.1S BzR cells [9]; 50 mg/kg/day i.p., continuous dosing, vs vehicle, N=11) was 11 days. For the same compound, the “tolerability (overt signs of distress, body weight)” value (MM.1S BzR cells [9]; continuous dosing for 40+ days, 50 mg/kg/day i.p.) was “well tolerated”.

In the case of `O=C(O)/C=C/c1ccc(O)c(O)c1` [caffeic acid, reference compound], the “enhancement of the sensitivity of MM cells to PIs (qualitative)” value (MM cells [2]) is reported as “failed to enhance” and the “PDI reductase activity in vitro (qualitative)” value (PDIA1) is reported as “no activity”.

In the case of `CC(C)C[C@H](NC(=O)[C@H](Cc1ccccc1)NC(=O)c1cnccn1)B(O)O` [Btz, bortezomib, reference compound], the “increase in median survival over vehicle” value (MM.1S cells; Btz 0.25 mg/kg i.p. 2 days/week, E64FC26 2 mg/kg i.p. 3 days/week, N=8) is reported as 6 days.

Reference: PMC7194280 (Leukemia, 2018)
